From ChEMBL document CHEMBL3120083, “Discovery of N-[4-[6-tert-butyl-5-methoxy-8-(6-methoxy-2-oxo-1H-pyridin-3-yl)-3-quinolyl]phenyl]methanesulfonamide (RG7109), a potent inhibitor of the hepatitis C virus NS5B polymerase” (J Med Chem, 2014)
Values belong to the compound of their own block, whether it stands above or below them.

How the values were obtained:
[1] = system: Hepatitis C virus; assay: Antiviral activity against Hepatitis C virus genotype 1b Con1 infected in human 2209-23 cells after 72 hrs by luciferase reporter gene assay in presence of 40% human serum; format: functional, organism-based, Hepacivirus hominis; details: isolate Con1, 2209-23, 72 h
[2] = system: Hepatitis C virus; assay: Antiviral activity against Hepatitis C virus genotype 1a H77 infected in human 2209-23 cells after 72 hrs by luciferase reporter gene assay in presence of 40% human serum; format: functional, organism-based, Hepacivirus hominis; details: genotype 1a H77, 2209-23, 72 h
[3] = system: Hepatitis C virus; assay: Antiviral activity against Hepatitis C virus genotype 1a H77 infected in human 2209-23 cells after 72 hrs by luciferase reporter gene assay; format: functional, organism-based, Hepacivirus hominis; details: genotype 1a H77, 2209-23, 72 h
[4] = Cmax in Wistar/Han rat at 30 mg/kg, po of amorphus MBP compound; format: ADME, organism-based; design: dose 30 mg/kg, route oral; details: in vivo
Outline: (§1)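 Single oral dose by gavage in 2% Klucel LF in water (the amorphous MBP was made by solvent-controlled co-precipitation with Eudragit L100-55 from DMA into chilled pH 3.0 dilute HCl), n = 3. EDTA blood typically sampled at 0.25, 0.5, 1, 2, 4, 6, 8 and 24 h. Plasma levels by LC/MS/MS after acetonitrile protein precipitation.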

[5] = Volume of distribution at steady state in Wistar/Han rat at 2.6 mg/kg, iv; format: ADME, organism-based; design: dose 2.6 mg/kg, route intravenous; details: in vivo, read-out: Vdss
Outline: (§2)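 Single IV bolus by tail vein or jugular cannula in 2% dimethyl acetamide/20% PEG400/23.4% HPBCD, n = 3. EDTA blood taken at typically 0.08, 0.25, 0.5, 1, 2, 4, 6, 8 and 24 h. Plasma assayed by LC/MS/MS after acetonitrile protein precipitation; clearance, Vdss and t1/2 derived from the plasma data.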

[6] = system: Hepatitis C virus; assay: Antiviral activity against Hepatitis C virus genotype 1b clinical isolate RO-8 expressing NS5B assessed as inhibition of viral replication after 4 days by luciferase reporter gene assay; format: functional, organism-based, Hepacivirus hominis; details: genotype 1b clinical isolate RO-8, 96 h
[7] = system: Hepatitis C virus; assay: Antiviral activity against Hepatitis C virus genotype 1a H77 expressing NS5B assessed as inhibition of viral replication after 4 days by luciferase reporter gene assay; format: functional, organism-based, Hepacivirus hominis; details: genotype 1a H77, 96 h
[8] = system: Hepatitis C virus; assay: Antiviral activity against Hepatitis C virus genotype 1b clinical isolate RO-9 expressing NS5B assessed as inhibition of viral replication after 4 days by luciferase reporter gene assay; format: functional, organism-based, Hepacivirus hominis; details: genotype 1b clinical isolate RO-9, 96 h
[9] = system: Hepatitis C virus; assay: Antiviral activity against Hepatitis C virus genotype 1b Con1 infected in human 2209-23 cells after 72 hrs by luciferase reporter gene assay; format: functional, organism-based, Hepacivirus hominis; details: isolate Con1, 2209-23, 72 h
Outline: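 Stable GT-1b Con1 subgenomic replicon cell line expressing a renilla luciferase reporter, used as the readout of inhibition. EC50 from luciferase signal, n 2.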

[10] = system: Hepatitis C virus; assay: Antiviral activity against Hepatitis C virus genotype 1a clinical isolate RO-35 expressing NS5B assessed as inhibition of viral replication after 4 days by luciferase reporter gene assay; format: functional, organism-based, Hepacivirus hominis; details: genotype 1a clinical isolate RO-35, 96 h
[11] = system: Hepatitis C virus; assay: Antiviral activity against Hepatitis C virus genotype 1b clinical isolate RO-10 expressing NS5B assessed as inhibition of viral replication after 4 days by luciferase reporter gene assay; format: functional, organism-based, Hepacivirus hominis; details: genotype 1b clinical isolate RO-10, 96 h
[12] = Half life in Wistar/Han rat at 2.6 mg/kg, iv; format: ADME, organism-based; design: dose 2.6 mg/kg, route intravenous; details: in vivo; outline: as §2
[13] = system: Hepatitis C virus; assay: Antiviral activity against Hepatitis C virus genotype 1b Con1 expressing NS5B assessed as inhibition of viral replication after 4 days by luciferase reporter gene assay; format: functional, organism-based, Hepacivirus hominis; details: isolate Con1, 96 h
[14] = system: Hepatitis C virus; assay: Antiviral activity against Hepatitis C virus genotype 1a clinical isolate RO-34 expressing NS5B assessed as inhibition of viral replication after 4 days by luciferase reporter gene assay; format: functional, organism-based, Hepacivirus hominis; details: genotype 1a clinical isolate RO-34, 96 h
[15] = Cmax in Beagle dog at 30 mg/kg, po of amorphus MBP compound; format: ADME, organism-based, Canis lupus familiaris; design: dose 30 mg/kg, route oral; details: in vivo; outline: as §1
[16] = Oral bioavailability in Beagle dog at 30 mg/kg of amorphus MBP compound; format: ADME, organism-based, Canis lupus familiaris; details: in vivo; outline: as §1
[17] = Drug uptake in Wistar/Han rat at 30 mg/kg, po of amorphus MBP compound measured at 8 hrs; format: ADME, organism-based; design: dose 30 mg/kg, route oral; details: in vivo, read-out: Drug uptake; outline: as §1
[18] = system: Hepatitis C virus; assay: Antiviral activity against Hepatitis C virus genotype 1a clinical isolate RO-41 expressing NS5B assessed as inhibition of viral replication after 4 days by luciferase reporter gene assay; format: functional, organism-based, Hepacivirus hominis; details: genotype 1a clinical isolate RO-41, 96 h
[19] = Volume of distribution at steady state in Beagle dog at 0.86 mg/kg, iv; format: ADME, organism-based, Canis lupus familiaris; design: dose 0.86 mg/kg, route intravenous; details: in vivo, read-out: Vdss; outline: as §2
[20] = Drug uptake in Beagle dog at 30 mg/kg, po of amorphus MBP compound measured at 8 hrs; format: ADME, organism-based, Canis lupus familiaris; design: dose 30 mg/kg, route oral; details: in vivo, read-out: Drug uptake; outline: as §1
[21] = AUC (0 to infinity) in Beagle dog at 30 mg/kg, po of amorphus MBP compound; format: ADME, organism-based, Canis lupus familiaris; design: time infinity, dose 30 mg/kg, route oral; details: plasma; outline: as §1
[22] = system: Hepatitis C virus; assay: Antiviral activity against Hepatitis C virus genotype 1a clinical isolate RO-28 expressing NS5B assessed as inhibition of viral replication after 4 days by luciferase reporter gene assay; format: functional, organism-based, Hepacivirus hominis; details: genotype 1a clinical isolate RO-28, 96 h
[23] = system: Hepatitis C virus; assay: Antiviral activity against Hepatitis C virus genotype 1b clinical isolate RO-4 expressing NS5B assessed as inhibition of viral replication after 4 days by luciferase reporter gene assay; format: functional, organism-based, Hepacivirus hominis; details: genotype 1b clinical isolate RO-4, 96 h
[24] = system: Hepatitis C virus; assay: Antiviral activity against Hepatitis C virus genotype 1a clinical isolate RO-18 expressing NS5B assessed as inhibition of viral replication after 4 days by luciferase reporter gene assay; format: functional, organism-based, Hepacivirus hominis; details: genotype 1a clinical isolate RO-18, 96 h
[25] = Oral bioavailability in Wistar/Han rat at 30 mg/kg of amorphus MBP compound; format: ADME, organism-based; details: in vivo; outline: as §1
[26] = system: Hepatitis C virus; assay: Antiviral activity against Hepatitis C virus genotype 1a clinical isolate RO-38 expressing NS5B assessed as inhibition of viral replication after 4 days by luciferase reporter gene assay; format: functional, organism-based, Hepacivirus hominis; details: genotype 1a clinical isolate RO-38, 96 h
[27] = Clearance in Wistar/Han rat at 2.6 mg/kg, iv; format: ADME, organism-based; design: dose 2.6 mg/kg, route intravenous; details: in vivo; outline: as §2
[28] = system: Hepatitis C virus; assay: Antiviral activity against Hepatitis C virus genotype 1b clinical isolate RO-7 expressing NS5B assessed as inhibition of viral replication after 4 days by luciferase reporter gene assay; format: functional, organism-based, Hepacivirus hominis; details: genotype 1b clinical isolate RO-7, 96 h
[29] = system: Hepatitis C virus; assay: Antiviral activity against Hepatitis C virus genotype 1b clinical isolate RO-1 expressing NS5B assessed as inhibition of viral replication after 4 days by luciferase reporter gene assay; format: functional, organism-based, Hepacivirus hominis; details: genotype 1b clinical isolate RO-1, 96 h
[30] = AUC (0 to infinity) in Wistar/Han rat at 30 mg/kg, po of amorphus MBP compound; format: ADME, organism-based; design: time infinity, dose 30 mg/kg, route oral; details: plasma; outline: as §1
[31] = Thermodynamic solubility of the compound; format: physicochemical; details: read-out: Therm_solubility
[32] = system: Hepatitis C virus; assay: Antiviral activity against Hepatitis C virus genotype 1b clinical isolate RO-3 expressing NS5B assessed as inhibition of viral replication after 4 days by luciferase reporter gene assay; format: functional, organism-based, Hepacivirus hominis; details: genotype 1b clinical isolate RO-3, 96 h
[33] = Half life in Beagle dog at 0.86 mg/kg, iv; format: ADME, organism-based, Canis lupus familiaris; design: dose 0.86 mg/kg, route intravenous; details: in vivo; outline: as §2
[34] = Clearance in Beagle dog at 0.86 mg/kg, iv; format: ADME, organism-based, Canis lupus familiaris; design: dose 0.86 mg/kg, route intravenous; details: in vivo; outline: as §2
[35] = system: Hepatitis C virus; assay: Antiviral activity against Hepatitis C virus genotype 1a clinical isolate RO-33 expressing NS5B assessed as inhibition of viral replication after 4 days by luciferase reporter gene assay; format: functional, organism-based, Hepacivirus hominis; details: genotype 1a clinical isolate RO-33, 96 h
[36] = system: Hepatitis C virus; assay: Antiviral activity against Hepatitis C virus genotype 1b clinical isolate RO-2 expressing NS5B assessed as inhibition of viral replication after 4 days by luciferase reporter gene assay; format: functional, organism-based, Hepacivirus hominis; details: genotype 1b clinical isolate RO-2, 96 h
[37] = system: Hepatocyte; assay: Intrinsic clearance in rat hepatocytes assessed per 10^6 cells; format: ADME, cell-based
Outline: (§3)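 Suspended hepatocytes (about 1.0×10^6 cells/mL) in Williams' medium E with glutamine, antibiotics, insulin, dexamethasone and 10% FCS, 37 °C, 5% CO2, shaken at 900 rpm. Compound at 0.1–10.0 μM. Stopped with methanol plus internal standard at 2–180 min. Parent remaining by LC/MS/MS peak area ratio, in duplicate.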

[38] = system: Hepatocyte; assay: Intrinsic clearance in human hepatocytes assessed per 10^6 cells; format: ADME, cell-based; outline: as §3
[39] = Inhibition of N-terminal 6xHis-tagged Hepatitis C virus genotype 1b Con1 NS5B polymerase containing 21-amino acid deletion at C-terminus expressed in Escherichia coli using radiolabeled UTP as substrate after 2 hrs by scintillation counting analysis; design: species or system Hepatitis C virus (isolate Con1)
Outline: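 GT-1b Con1 NS5B polymerase (NS5B570n-Con1) activity assay run with RNA template at 3 nM and enzyme at 3 nM. IC50 reported in nM.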

EC90 [1]: 128 nM
EC90 [2]: 531 nM
SMILES: COc1c(/C=C/c2ccc(NS(C)(=O)=O)cc2)cc(-c2cc(F)c[nH]c2=O)cc1C(C)(C)C

EC50 [3]: 17 nM
SMILES: CC(C)(C)c1nc(-n2ccc(=O)[nH]c2=O)c2ccc(-c3ccc(NS(C)(=O)=O)cc3)cc2n1

SMILES: COc1ccc(-c2cc(C(C)(C)C)c(OC)c3cc(-c4ccc(NS(C)(=O)=O)cc4)cnc23)c(=O)[nH]1
Cmax [4]: 2100 ng/mL
Vd [5]: 2.2 L/kg
EC50 [6]: 0.33 nM
EC50 [7]: 0.3 nM
EC50 [1]: 3.8 nM
EC90 [1]: 19 nM
EC50 [8]: 0.34 nM
EC50 [9]: 1 nM
EC50 [10]: 0.3 nM
EC50 [11]: 0.34 nM
half-life [12]: 4.3 h
EC50 [13]: 0.32 nM
EC50 [14]: 0.5 nM
Cmax [15]: 1500 ng/mL
bioavailability [16]: 31%
concentration at 8 h [17]: 620 ng/mL
EC50 [18]: 0.6 nM
Vd [19]: 2.8 L/kg
concentration at 8 h [20]: 990 ng/mL
AUC(0-inf) [21]: 23700 ng·h/mL
EC50 [22]: 0.9 nM
EC50 [23]: 0.11 nM
EC50 [24]: 0.4 nM
EC50 [2]: 10 nM
EC90 [2]: 63 nM
bioavailability [25]: 26%
EC50 [26]: 4.3 nM
clearance [27]: 11.4 mL/min/kg
EC50 [28]: 0.22 nM
EC50 [29]: 0.11 nM
AUC(0-inf) [30]: 13800 ng·h/mL
solubility thermodynamic [31]: < 1 µg/mL
EC50 [32]: 0.43 nM
half-life [33]: 4.3 h
clearance [34]: 7.5 mL/min/kg
EC50 [35]: 0.6 nM
EC50 [36]: 0.19 nM

SMILES: COc1c(CC(F)(F)F)cc(-n2ccc(=O)[nH]c2=O)c2ncc(-c3ccc(NS(C)(=O)=O)cc3)cc12
CLH [37]: 3.7 uL/min/10^6 cells
CLH [38]: 0.8 uL/min/10^6 cells
EC50 [9]: 119 nM
EC50 [3]: 839 nM

SMILES: COc1c(C(C)(C)C)cc(-c2ccc[nH]c2=O)c2ncc(N3CC(CNS(C)(=O)=O)C3)cc12
IC50 [39]: 3.5 nM
EC50 [3]: 532 nM
